Screens as filed in PubChem BioAssay.
An excerpt weighted towards active compounds, which were near 3.5% of everything screened.
FXIa inh = inhibitors of human coagulation factor XIa. inhibition, % at 5 µM. 0.14% of 220,000 active. AID 798. P03951. purified FXIa, Boc-Glu-Ala-Arg-AMC fluorogenic substrate;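 active = inhibition of at least 40%; inactive = inhibition below 40%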;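 note: fluorescence of freed AMC excited at 355 nm; 0% = enzyme without compound and 100% = no enzyme blank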
AHR activator = activators of human aryl hydrocarbon receptor; AHR-responsive luciferase reporter cells, luminescence; P35869; activation, % at 5 µM; 2.5% of 320,000 active; in the data active = activation above about 47%;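 note: 0% = vehicle wells and 100% = reference agonist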
thrombin 1536 = inhibitors of human thrombin; P00734; alpha-thrombin, Boc-VPR-AMC fluorogenic substrate cleavage; inhibition, % at 5 µM; 0.26% of 220,000 active;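 active = inhibition at or above 40%; inactive = inhibition below 40%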;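 note: 0% = enzyme with no compound and 100% = wells without enzyme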
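Assay system: human alpha-thrombin enzyme. Reagent: Boc-VPR-AMC substrate, 15 µM final. Compound dosing: one concentration per compound, 5 µM, with 0.2% DMSO. Incubation: room-temperature reaction. Technique: AMC fluorescence, 355/460 nm. Measure: % inhibition relative to enzyme controls and enzyme-free blanks.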
FXIIa inh = factor XIIa (human) inhibition; purified FXIIa, Boc-QGR-AMC fluorogenic substrate, 2 h; inhibition, % at 5 µM; 0.3% of 220,000 active; in the data active = inhibition above about 40%;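 note: 0% = enzyme with no compound and 100% = blank without enzyme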
Target sequence (P00748 20-372 limits assumed): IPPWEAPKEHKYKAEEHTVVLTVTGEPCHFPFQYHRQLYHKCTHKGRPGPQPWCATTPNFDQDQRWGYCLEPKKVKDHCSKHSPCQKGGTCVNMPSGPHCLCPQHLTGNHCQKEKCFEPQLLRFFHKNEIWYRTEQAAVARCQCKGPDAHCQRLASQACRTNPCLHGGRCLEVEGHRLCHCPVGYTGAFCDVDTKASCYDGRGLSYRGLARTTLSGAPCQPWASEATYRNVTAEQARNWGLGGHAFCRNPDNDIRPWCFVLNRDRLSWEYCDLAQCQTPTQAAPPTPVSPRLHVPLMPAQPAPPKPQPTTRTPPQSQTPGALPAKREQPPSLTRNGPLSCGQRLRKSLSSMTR
Target sequence (P00748 373-615 limits assumed): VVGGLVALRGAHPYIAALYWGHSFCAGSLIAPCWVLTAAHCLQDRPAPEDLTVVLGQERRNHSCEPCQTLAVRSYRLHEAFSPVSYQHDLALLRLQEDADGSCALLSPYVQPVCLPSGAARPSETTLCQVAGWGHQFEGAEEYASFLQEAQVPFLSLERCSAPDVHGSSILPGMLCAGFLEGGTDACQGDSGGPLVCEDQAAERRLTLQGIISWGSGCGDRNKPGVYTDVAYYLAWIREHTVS
STAT3 act-1 = STAT3 signaling activation | U3A cells, IL-6 STAT3-luciferase reporter, luminescence; 100% = signal with IL-6 EC80 alone | activation (% of control), % at 5.6 µM | 0.91% of 190,000 active;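 active = activation above the screen-wide mean of compound activation plus 3 SD, cut at about 130% in these data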;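 note: 0% = background luminescence of wells with medium and substrate only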
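Material: human U3A cells carrying STAT3-luciferase construct. Measured by: reporter luminescence signal. Timing: compound 1 h, then IL-6 6 h at 37 °C.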
KLK5 inh = inhibitors of human kallikrein 5; Q9Y337; recombinant hK5, fluorogenic AMC substrate cleavage; inhibition, % at 5 µM; 0.59% of 210,000 active; AID 873;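 active = inhibition of 40% or more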;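 note: 0% = enzyme controls without compound and 100% = no-enzyme blanks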
STAT3 act-2 = STAT3 activation, confirmation assay. shares compounds with STAT3 act-1. U3A STAT3-luciferase reporter, IL-6 potentiation, luminescence; U3A cells lack STAT1; 100 means same as IL-6 alone. potentiation (% of control), % at 5.7 µM. 64% of 1,200 active. AID 1267;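 active = percent activation of the STAT3 luciferase reporter above a set limit taken from the earlier primary screen, cut at about 130% in these data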;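 note: 0% = background signal of medium plus substrate and 100% = median of IL-6 with DMSO wells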
NFkB act STAT3ct = activates NF-kappaB, counter-screen to STAT3 activators | shares compounds with STAT3 act-1 | human cells, NF-kappaB reporter activation | activation (% of control), % at 5.7 µM | 11% of 1,200 active | AID 1309; in the data active = activation above about 120%;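 note: reporter induced by TNF-alpha stimulation; 100% = median of stimulated DMSO wells and 0% = no signal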
STAT1 act STAT3c = counter-screen for STAT3 activators: STAT1 activation; shares compounds with STAT3 act-1; NIH 3T3 STAT1-luciferase reporter, IFN-gamma, luminescence; activation (% of control), % at 5.7 µM; 13% of 1,200 active; AID 1318;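 active = activation above the solvent-only control well mean plus 3 SD, set per screening run, cut at about 120% in these data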;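 note: 100% = IFN-gamma with DMSO median signal so 100% means no change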
* = called active by the depositor; . = no result given.

SMILES | FXIa inh | AHR activator | thrombin 1536 | FXIIa inh | STAT3 act-1 | KLK5 inh | STAT3 act-2 | NFkB act STAT3ct | STAT1 act STAT3c
Cc1c(Cl)ccc2c1NC(=O)[C@]21[C@@H]2C(=O)N(Cc3ccccc3)C(=O)[C@@H]2[C@@H]2CCCN21 | 17.7 | 43.6 | -5.4 | 24.8 | 141.0* | -27.1 | 126.8 | 100.8 | 88.6
Cc1cc(NC(=O)CN2CCOCC2)n(-c2nc3ccccc3s2)n1 | 3.6 | 25.6 | -2.0 | 15.8 | 164.8* | -24.5 | 146.1* | 101.8 | 98.6
Cc1ccc(S(=O)(=O)N2CCOCC2)cc1C(=O)NNC(=O)c1ccoc1C | 4.0 | 0.0 | . | 9.9 | 99.9 | -1.5 | . | . | .
CCCNC(=O)Cn1c(=O)oc2ccccc21 | 17.1 | 4.1 | -5.3 | 22.6 | 94.0 | 0.1 | . | . | .
C[n+]1c2n(c3ccccc31)N=C(c1ccc(Br)cc1)CS2 | -5.9 | 59.8* | -2.5 | 0.8 | 136.4* | -16.6 | 122.2 | 95.9 | 71.5
COc1cc2c(cc1NC(=O)C(C)OC(=O)C1CC(=O)N(Cc3ccco3)C1)oc1ccccc12 (stereo unspecified) | 1.4 | 53.8* | 2.3 | 9.3 | 154.4* | -6.6 | 146.6* | 117.9 | 122.3*
C/C(=N\N=C1\NC(=O)C(CC(=O)Nc2ccccc2F)S1)C1CCCCC1 (stereo unspecified) | . | 1.9 | . | . | . | . | . | . | .
O=C(CC1OC(=O)c2ccccc21)Nc1ccc(Cl)c(S(=O)(=O)N2CCCCC2)c1 (stereo unspecified) | . | 2.8 | . | . | . | . | . | . | .
COc1ccccc1C(=O)N/C(=C\c1ccc2c(c1)OCO2)C(=O)NCCc1nc2ccccc2[nH]1 | 4.9 | 10.8 | -1.3 | 8.2 | 99.9 | -26.1 | . | . | .
NC(=O)c1c(NC(=O)c2ccc([N+](=O)[O-])o2)sc2c1CCCC2 | . | 14.6 | . | . | . | . | . | . | .
CCCOc1ccccc1/C=C(\C#N)C(=O)Nc1cccnc1 | 4.4 | 4.7 | 0.8 | -0.3 | . | 2.9 | . | . | .
CCc1ccc(/C=C/C(=O)c2cc(Br)ccc(=O)c2O)cc1 | 2.9 | 22.9 | 1.3 | 12.1 | 149.9* | -45.6 | 136.0* | 106.8 | 90.8
CC(C)Oc1ccc(CC2CCC(=O)N(C)C2=O)cc1 (stereo unspecified) | 2.3 | 1.2 | -1.6 | 5.4 | 95.5 | -2.1 | . | . | .
O=c1oc2ccccc2c(O)c1/C=C1\C=Nc2ccccc21 | 4.7 | 30.0 | 4.8 | 14.2 | 161.0* | -8.8 | 151.8* | 104.0 | 89.8
COc1ccc(NC(=O)COC(=O)CCCc2c[nH]c3ccccc23)cc1OC | -0.9 | 7.7 | 0.2 | 10.2 | 125.0 | -1.8 | . | . | .
CCOc1ccc(C(=O)COC(=O)c2nn(CC)c(=O)c3ccccc23)cc1 | . | 0.4 | . | . | . | . | . | . | .
CC(C)CCNC(=O)Cc1ccccc1[N+](=O)[O-] | 2.5 | 13.3 | 6.3 | 20.7 | 150.0* | -1.4 | 128.2 | 101.9 | 95.6
CCOC(=O)c1cccnc1SCc1cc(=O)n2ccccc2n1 | 3.1 | 29.1 | -0.5 | 12.6 | 138.2* | 0.0 | 129.1 | 103.0 | 96.1
Cc1nc2ccc(-c3nc4ccccc4o3)cc2[nH]1 | 0.1 | -5.2 | -12.7 | -4.1 | 71.9 | -4.6 | . | . | .
O=C(NN1C(=O)C2C(c3ccccc3)C=CC(c3ccccc3)C2C1=O)c1cccc(Br)c1 (stereo unspecified) | 0.3 | 1.8 | -3.8 | 6.2 | 105.5 | -0.1 | . | . | .
O=C(CNc1cccc2ccccc12)N/N=C/c1ccc(OC(=O)/C=C/c2ccco2)cc1 | -0.9 | . | 9.4 | 13.6 | 156.3* | 4.6 | 123.7 | 103.3 | 103.8
Cc1ccc(C)c(S(=O)(=O)N2CCN(C(=O)c3cccnc3)CC2)c1 | . | 1.1 | . | . | . | . | . | . | .
O=C(Cc1c[nH]c2ccccc12)Nc1nc2ccccc2[nH]1 | 1.4 | 91.3* | -19.3 | -7.5 | 145.7* | 1.8 | 153.8* | 107.9 | 104.4
Cn1c2ccccc2c(=O)c2cc(C#Cc3ccc(N)cc3)ccc21 | . | 8.7 | . | . | . | . | . | . | .
COc1ccc(/C=c2\sc3nc(-c4ccccc4OC)nn3c2=O)c(OC)c1 | 10.0 | 42.3 | 2.9 | 14.7 | 155.6* | -19.9 | 128.8 | 97.5 | 96.3
SMILES | FXIa inh | AHR activator | thrombin 1536 | FXIIa inh | STAT3 act-1 | KLK5 inh | STAT3 act-2 | NFkB act STAT3ct | STAT1 act STAT3c
COc1ccc(C(=O)NC(=S)N2CCCc3ccccc32)cc1OC | -2.5 | 4.5 | -6.9 | 3.0 | 90.7 | -7.1 | . | . | .
CN(C)C(CN1C(=O)C2CC=CCC2C1=O)c1cn(C)c2ccccc12 (stereo unspecified) | -1.1 | 13.2 | 1.6 | 5.7 | 153.1* | -7.5 | 149.2* | 103.6 | 89.7
Nc1c(-c2ccccc2)cnn1-c1ccccc1 | . | 0.2 | . | . | . | . | . | . | .
CCC(=O)N(Cc1cc(=O)[nH]c2ccccc12)c1cccc(C)c1 | 5.4 | 9.1 | -0.3 | 12.3 | 142.4* | -26.1 | 124.0 | 101.3 | 95.5
CCN(CC)C(=O)CSC1=Nc2ccccc2C2=NC(Cc3c[nH]c4ccccc34)C(=O)N12 (stereo unspecified) | 4.4 | 13.5 | -3.6 | 7.7 | 137.2* | 6.2 | 135.4* | 101.1 | 100.5
CCc1noc(C)c1C(=O)Nc1nc(-c2cc(C)ccc2C)c(C)s1 | -3.9 | 1.0 | -0.3 | 2.6 | 100.4 | -2.1 | . | . | .
Cc1ccccc1C(=O)NC1CCN(CC(=O)NCc2ccccc2)CC1 | . | -1.2 | . | . | . | . | . | . | .
Fc1cccc2sc(Nc3nc4ccccc4s3)nc12 | -4.2 | 43.5 | -11.1 | -7.8 | 177.3* | -112.9 | 209.5* | 129.4* | 156.5*
CC(=O)Nc1cc(C)nn1-c1nc2ccccc2s1 | -1.1 | 46.0 | 10.2 | 2.6 | 147.8* | -5.1 | 181.1* | 122.5* | 144.2*
Brc1cc(Br)c2nc(-c3cccs3)ccc2c1 | 0.5 | 52.0* | 0.3 | 9.7 | 144.9* | 14.4 | 132.6 | 115.0 | 125.1*
COCc1cc(=O)n2c(-c3ccccc3OC)n[nH]c2n1 | 18.4 | 26.9 | -2.4 | 23.6 | 144.5* | 1.9 | 159.4* | 106.0 | 101.0
Cc1c(C)c2ccc(OCC(=O)NCCCN3CCCC3=O)cc2oc1=O | . | 0.9 | . | . | . | . | . | . | .
CC1Cc2ccccc2N1Cc1cc(=O)n2ccsc2n1 (stereo unspecified) | 16.0 | 39.5 | 2.9 | 33.5 | 145.7* | -20.7 | 152.2* | 101.3 | 98.7
COc1cccc(-c2nc(N3CCCCC3C)c3ccccc3n2)c1O (stereo unspecified) | -3.7 | 13.9 | -13.5 | 16.0 | 138.1* | -21.0 | 138.1* | 105.1 | 98.6
COc1cc(OC)c(NC(=O)c2ccccc2F)cc1Cl | 6.7 | 27.0 | 0.6 | 2.9 | 137.6* | 6.8 | 132.2 | 106.8 | 116.2
Cc1nc2c(-c3ccc(Cl)cc3)cnn2c2c1CCC2 | -2.4 | 74.5* | -8.1 | 5.4 | 141.9* | 0.6 | 151.4* | 110.2 | 110.4
